Measurements published in ChEMBL document CHEMBL2086311, “UDP made a highly promising stable, potent, and selective P2Y6-receptor agonist upon introduction of a boranophosphate moiety” (Bioorg Med Chem, 2012).

Key:
[1] = Drug degradation in KCl/HCl buffer assessed as 5-OMe-uridine-H-phosphonate formation by 31P-NMR analysis at pH 1.4; assay type: physicochemical
Summary of the method: (§1)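 Sodium salt dissolved in KCl/HCl buffer pH 1.4 containing D2O, held at 37 °C. 31P NMR spectra taken at 15 min, 1 h or 24 h intervals, about every 24 h in multi-day runs. Hydrolysis rate taken from change in integration of one starting-material phosphate signal over time, fit to a pseudo-first-order model.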

[2] = Drug degradation in KCl/HCl buffer assessed as inorganic phosphate formation by 31P-NMR analysis at pH 1.4; assay type: physicochemical; summary of the method: as §1

Q: Which Drug degradation [1] does the source give for `[BH3-][P@@](=O)(OC[C@H]1O[C@@H](n2cc(OC)c(=O)[nH]c2=O)[C@H](O)[C@@H]1O)OP(=O)([O-])[O-].[Na+].[Na+].[Na+]` here?
A: The Drug degradation was “Active”.

Q: What about the Drug degradation [2] of the same compound?
A: The Drug degradation was “Active”.
